Measurements of several laboratories.
Compare with care: the assays were run in different laboratories.
PTGS2: Prostaglandin G/H synthase 2 (PTGS2, Homo sapiens, UniProt P35354)
DYRK3: Dual specificity tyrosine-phosphorylation-regulated kinase 3 (DYRK3, Homo sapiens, UniProt O43781)
BRWD1 BD2: Bromodomain and WD repeat-containing protein 1, BD2 (BRWD1, Homo sapiens, UniProt Q9NSI6)
CDKL5: Cyclin-dependent kinase-like 5 (CDKL5, Homo sapiens, UniProt O76039)
CREBBP bromodomain: CREB-binding protein, bromodomain (CREBBP, Homo sapiens, UniProt Q92793)
DYRK1B: Dual specificity tyrosine-phosphorylation-regulated kinase 1B (DYRK1B, Homo sapiens, UniProt Q9Y463)

SMILES | target | assay | test system | conditions | quantity | value
C=C[C@@]1(C)C=C2CC[C@@H]3[C@](C)(CCC[C@@]3(C)C(=O)O)[C@H]2CC1 | PTGS2 | enzyme activity, inhibitor |  | 0.24 µg/mL | inhibition | 0%
O=C(O)c1ccc2c(c1)nc(Nc1ccc(Cl)cc1)c1ncncc12 | DYRK3 | enzyme activity, inhibitor, radiometric |  | 1 µM | remaining activity | 9%
NS(=O)(=O)c1ccc(CNc2nc(Nc3cccc(NC(=O)N4CCCC4)c3)ncc2Br)cc1 | NUAK family SNF1-like kinase 1 (NUAK1, Homo sapiens, UniProt O60285) | enzyme activity, inhibitor, radiometric |  | 1 µM | remaining activity | 11%
COc1cccc(Nc2nc3cc(C(=O)O)ccc3c3cnccc23)c1 | DYRK3 | enzyme activity, inhibitor, radiometric |  | 1 µM | remaining activity | 2%
NS(=O)(=O)c1ccc(Nc2nc(-c3ccc(F)cc3)c3ccccc3n2)cc1 | BRWD1 BD2 | binding, competition with immobilised ligand |  | 1 µM | remaining binding | 88%
N=C(N)NCCC[C@H](NC(=O)[C@H](CC(=O)O)NC(=O)[C@H](Cc1c[nH]c2ccccc12)NC(=O)[C@H](CCCNC(=N)N)NC(=O)[C@@H](N)Cc1ccccc1)C(=O)N[C@@H](Cc1ccccc1)C(=O)NCC(=O)O | Melanocyte-stimulating hormone receptor (Mc1r, Mus musculus, UniProt Q01727) | cAMP, agonist | HEK293 |  | Emax | 30%
O=C(O)c1ccc2c(c1)nc(NCCc1ccccc1)c1ncncc12 | DYRK3 | enzyme activity, inhibitor, radiometric |  | 1 µM | remaining activity | 25%
Cc1cc2c(cc1N1C(=O)c3cccc4c(Cl)ccc(c34)C1=O)n(C)c(=O)n2C | BRWD1 BD2 | thermal stability, DSF |  | 10 µM | ΔTm | -1.4 °C
O=C(O)c1ccc2c(c1)nc(Nc1ccc(Cl)cc1)c1ccncc12 | DYRK3 | enzyme activity, inhibitor, radiometric |  | 1 µM | remaining activity | 2%
Nc1ncnc2occ(-c3ccc(NC(=O)Nc4cc(C(F)(F)F)ccc4F)cc3)c12 | CDKL5 | cell-free assay |  | 20 µM | remaining signal | 4.3%
Cn1nnc2ccc(NC(=O)c3cccc(C(=O)O)c3)cc21 | CREBBP bromodomain | thermal stability, DSF |  | 100 µM | ΔTm | 2 °C
N#Cc1cccc(Nc2nc3cc(C(=O)O)ccc3c3cncnc23)c1 | DYRK1B | enzyme activity, inhibitor, radiometric |  | 1 µM | remaining activity | 87%
COc1ccc(-c2cc(=O)c3c(O)cc(O[C@@H]4O[C@H](CO)[C@@H](O)[C@H](O)[C@H]4O)cc3o2)cc1O | PTGS2 | enzyme activity, inhibitor |  | 31.25 µg/mL | inhibition | 100%
Cc1cnc(Nc2ccc(OCCN3CCCC3)cc2)nc1Nc1cccc(S(=O)(=O)NC(C)(C)C)c1 | Transcription intermediary factor 1-beta (TRIM28, Homo sapiens, UniProt Q13263) | thermal stability, DSF |  | 10 µM | ΔTm | 0.08 °C
O=c1cc(-c2ccc(O)c(O)c2)oc2cc(O)cc(O)c12 | PTGS2 | enzyme activity, inhibitor |  | 0.12 µg/mL | inhibition | 21.6%
O=C(O)c1ccc2c(c1)nc(Nc1ccc3ccccc3c1)c1ccncc12 | DYRK1B | enzyme activity, inhibitor, radiometric |  | 1 µM | remaining activity | 84%
CC(CCC(=O)NCC(=O)O)C1CCC2C3CCC4CC(O)CCC4(C)C3CC(O)C12C (stereo not shown) | Serine hydroxymethyltransferase, mitochondrial (SHMT2, Homo sapiens, UniProt P34897) | thermal stability |  | 50 µM | ΔTm | 12.3 °C
CCN1CCN(Cc2ccc(NC(=O)c3ccc(C)c(Oc4ccnc5[nH]ccc45)c3)cc2C(F)(F)F)CC1 | Microtubule-associated serine/threonine-protein kinase 3 (MAST3, Homo sapiens, UniProt O60307) | target engagement in cells, inhibitor, chemoproteomics | Huh-7 | 1 µM | inhibition | -11.3%
Cc1cc2c(NC(=O)c3cccc(C(=O)O)c3)cccc2nn1 | CREBBP bromodomain | thermal stability, DSF |  | 100 µM | ΔTm | 4 °C
Oc1ccc(-c2nc(-c3ccncc3)c(-c3ccc(F)cc3)[nH]2)cc1 | Bromodomain testis-specific protein, BD1 (BRDT, Homo sapiens, UniProt Q58F21) | thermal stability, DSF |  | 10 µM | ΔTm | -0.47 °C
Cc1ccc(C(=O)Nc2ccc(CN3CCN(C)CC3)c(C(F)(F)F)c2)cc1C#Cc1cnc2cccnn12 | CDKL5 | enzyme activity |  | 23.5 nM | remaining activity | 100%
N#Cc1cccc(Nc2nc3cc(C(=O)O)ccc3c3cnccc23)c1 | DYRK1B | enzyme activity, inhibitor, radiometric |  | 1 µM | remaining activity | 10%
COC(=O)c1ccc(O)cc1 | PTGS2 | enzyme activity, inhibitor |  | 0.49 µg/mL | inhibition | 0%
C[S+]([O-])c1ccc(-c2nc(-c3ccncc3)c(-c3ccc(F)cc3)[nH]2)cc1 (stereo not shown) | BRWD1 BD2 | thermal stability, DSF |  | 10 µM | ΔTm | 1.32 °C
O=C(O)c1ccc(O)cc1 | PTGS2 | enzyme activity, inhibitor |  | 1.95 µg/mL | inhibition | 41.7%
O=C(O)c1ccc2c(c1)nc(Nc1ccccc1)c1ccncc12 | DYRK1B | enzyme activity, inhibitor, radiometric |  | 1 µM | remaining activity | 73%
O=c1cc(-c2ccc(O)cc2)oc2cc(O)cc(O)c12 | PTGS2 | enzyme activity, inhibitor |  | 0.12 µg/mL | inhibition | 3.07%
CN(C)C1CCN(CC#Cc2nn(C3CCCC3)c3nc(NCc4ccccc4)ncc23)C1 (stereo not shown) | Serine/threonine-protein kinase PAK 1 (PAK1, Homo sapiens, UniProt Q13153) | enzyme activity, inhibitor, FRET |  | 0.1 µM | inhibition | 2%
